3 compounds from ChEMBL document CHEMBL1141543, “Protective effect of nitronyl nitroxide-amino acid conjugates on liver ischemia-reperfusion induced injury in rats” (Bioorg Med Chem Lett, 2008) can be followed below.

The source made the active and inactive calls. The calls are words filed in the database; no cut-off is given here.

The subject of assay [1] is PC-12. The experiment in a line: Nitric oxide radical scavenging activity in rat PC12 cells. The class given is functional, cell-based. In a few lines: (§1)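 PC12 rat pheochromocytoma cells exposed to NO, H2O2 or ·OH. Test compound given either as pre-incubation before radical exposure or as incubation after exposure. Cell survival read by MTT reduction, used as the index of radical scavenging.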

For assay [2], the system named is PC-12. The experiment in a line: Hydrogen peroxide radical scavenging activity in rat PC12 cells. The class given is functional, cell-based. In a few lines:
as §1

Assay [3] concerns PC-12. Kind of assay: Hydroxyl radical scavenging activity in rat PC12 cells. In kind it is functional, cell-based. In a few lines: as §1
Assay [4] concerns Aorta. Kind of assay: Nitric oxide radical scavenging activity in rat thoracic aorta assessed as inhibition of acteylcholine-induced vasorelaxation at 100 umol. In kind it is functional, tissue-based.
Assay [5] relates to Aorta. Kind of assay: Nitric oxide radical scavenging activity in rat thoracic aorta assessed as inhibition of acteylcholine-induced vasorelaxation at 10 umol. In kind it is functional, tissue-based.
In assay [6] the test system is Aorta. Kind of assay: Nitric oxide radical scavenging activity in rat thoracic aorta assessed as inhibition of acteylcholine-induced vasorelaxation at 1 umol. The class given is functional, tissue-based.
Assay [7] concerns PC-12. Kind of assay: Suppression of free radical-induced decrease in viability of rat PC12 cells. In kind it is functional, cell-based. In a few lines:
as §1

Assay [8] deals with Rattus norvegicus. Kind of assay: Protection against hepatic ischemia-reperfusion-induced injury assessed as effect on malondialdehyde level in Wistar rat liver at 30 mg/kg. In kind it is functional. In outline:
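Male Wistar rats given liver ischemia 30 min and reperfusion 2 h under pentobarbital anesthesia. Drug 30 mg/kg dosed 10 min before reperfusion and 1 h after it began; controls got saline. Liver frozen at -70 °C. MDA in liver mitochondria measured spectrophotometrically as thiobarbituric acid reactive substances (Buege and Aust method).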

Assay [9] concerns Rattus norvegicus. Kind of assay: Protection against hepatic ischemia-reperfusion-induced injury assessed as effect on aspartate aminotransferase level in Wistar rat liver at 30 mg/kg. In kind it is functional. In outline:
(§2)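 Male Wistar rats, liver ischemia 30 min then reperfusion 2 h under sodium pentobarbital anesthesia (80 mg/kg). Drug 30 mg/kg given 10 min before reperfusion and again 1 h into reperfusion; sham and I/R controls received saline. n = 8 per group (sham n = 4). Serum ALT and AST measured as liver function; blood frozen at -70 °C until analysis.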

The subject of assay [10] is Rattus norvegicus. The experiment in a line: Protection against hepatic ischemia-reperfusion-induced injury assessed as effect on alanine aminotransferase level in Wistar rat liver at 30 mg/kg. The class given is functional. In outline:
as §2

The term EC50 denotes the concentration at which the effect is half-maximal. A higher EC50 goes with a need for much substance. As a reminder, the inhibition is the share of the control response that was lost under treatment. In the case of `CC1(C)N([O])C(c2ccc(OCC(=O)N[C@@H](CCCCN)C(=O)O)cc2)=[N+]([O-])C1(C)C`, the EC50 in the assay with PC-12 [1] came to 85.5 µM; in the assay on PC-12 [2] it was 26.8 µM; in the assay with PC-12 [3] it was 92.7 µM. For the same compound, the inhibition with Aorta [4] was found to be 85%; with Aorta [5] it was 60.7%; in the assay with Aorta [6], 24.8%. For the same compound, the outcome in the assay with PC-12 [7] was Active.

As for `N=C(N)NCCC[C@H](N)C(=O)O` [ARGININE], the Activity in the assay with Rattus norvegicus [8] turned out to be 3.82 nmol/mg; with Rattus norvegicus [9], 789 U/L; with Rattus norvegicus [10], 493 U/L.

`CC1(C)N([O])C(c2ccc(OCC(=O)N[C@@H](CCCNC(=N)N)C(=O)O)cc2)=[N+]([O-])C1(C)C`: the EC50 with PC-12 [1] is 92.8 µM; in the assay on PC-12 [2], 49 µM; in the assay with PC-12 [3] it was 98.9 µM. For the same compound, the inhibition with Aorta [4] was determined as 98.9%; in the assay with Aorta [5] it was 74%; with Aorta [6], 28.7%. The Activity with Rattus norvegicus [8] worked out at 2.76 nmol/mg; with Rattus norvegicus [9], 510 U/L; in the assay with Rattus norvegicus [10], 173 U/L. For the same compound, in the assay on PC-12 [7], the result was Active.
